Bounds are passed on as bounds.

This test can be described thus: Cytotoxicity against human U87MG cells after 24 hrs by MTT assay. Format: functional, cell-based, U-87MG ATCC. The following applies: U-87 MG. The method, boiled down:
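U87MG human glioblastoma cells were grown in EMEM with 10% FBS and 1% penicillin–streptomycin at 37 °C under humidified 5% CO₂, then seeded at 2 × 10³ cells/well. At about 50% confluence, cells were exposed to compounds at various concentrations (10 mmol/L DMSO stocks; DMSO control) for 24 h. MTT was then added for 3 h at 37 °C, formazan was dissolved in DMSO, and A540 was read. IC50 values are means of three experiments.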
On the technique in general: Tetrazolium assays rely on reduction of a dye to a coloured formazan, in cell work by metabolically active cells.

What is called IC50 is the point on the concentration scale where inhibition reaches its midpoint. Low readings indicate greater potency in that assay, high ones weaker potency in that assay. Take `COc1ccccc1C(=O)Nc1cn(-c2ccccc2)nc1-c1ccccc1`: half-maximal inhibition (IC50) was put at 81 µM.

Molecule `NCCCCCCCCCCCC(=O)Nc1cn(-c2ccccc2)nc1-c1ccccc1` gave an IC50 of 77 µM.

The molecule `Cn1cc(NC(=O)CCCCCCCCCCCN)c(-c2ccccn2)n1` came in with an IC50 of 90 µM.

The molecule `O=C(CCCCCCCCCCS)Nc1cn(-c2ccccc2)nc1-c1ccccc1` returned an IC50 of 90 µM.

For the molecule `O=C(CCCCCCCCCCO)Nc1cn(-c2ccccc2)nc1-c1ccccc1`, the half-inhibitory concentration (IC50) was greater than 150 µM.

On to `Cn1cc(NC(=O)CCCCCCCCCCS)c(-c2ccccn2)n1`, for which the IC50 is greater than 150 µM.

As for `O=C(Nc1cn(-c2ccccc2)nc1-c1ccccc1)c1ccccc1`, the IC50 is greater than 150 µM.

`CCCCCCCCCCCC(=O)Nc1cn(C)nc1-c1ccccn1` displayed an IC50 greater than 150 µM.

The molecule `COc1ccccc1C(=O)Nc1cn(C)nc1-c1ccccn1` returned an IC50 of 130 µM.

As to `Cn1cc(NC(=O)c2ccccc2)c(-c2ccccn2)n1`, the half-maximal inhibitory concentration (IC50) is greater than 150 µM.

`C[C@H](N)C(=O)Nc1cn(-c2ccccc2)nc1-c1ccccc1` showed an IC50 greater than 150 µM.

Take `C[C@H](N)C(=O)Nc1cn(C)nc1-c1ccccn1`: the IC50 is greater than 150 µM.

Regarding `CCCCCCCCCCCC(=O)Nc1cn(-c2ccccc2)nc1-c1ccccc1`, the IC50 was found to be 81 µM.

With `Cn1cc(NC(=O)CCCCCCCCCCO)c(-c2ccccn2)n1`, the half-inhibitory concentration (IC50) is greater than 150 µM.

(Values after ChEMBL document CHEMBL1157851, “Design and synthesis of novel 3,4-disubstituted pyrazoles for nanomedicine applications against malignant gliomas” (Eur J Med Chem, 2010).)
